# Bioassay records (PubChem)
# STEP inh – STEP (human) phosphatase inhibition. P54829. recombinant STEP, OMFP fluorogenic substrate, fluorescence. inhibition, % at 20 µM. 360,000 compounds, 0.25% hits;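 active = inhibition at 20 µM, scaled per plate between control wells, above about 37%, limit read from the data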
#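 Assay system: isolated STEP enzyme. Buffer or medium: pH 6.0 Bis-Tris with DTT and Tween 20. Also added: fluorogenic phosphatase substrate OMFP at 25 µM final. Dosing: 20 µM, 1% DMSO. Timing: 20 min reaction, room temperature, in the dark. Measured by: fluorescence intensity, excitation 480 nm, emission 540 nm. Evaluation: normalized % inhibition.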
# Scp1 inh – blocks human Scp-1 phosphatase activity; Q9GZU7; Recombinant Scp1, phosphopeptide, malachite green phosphate absorbance; 340,000 compounds, 0.88% hits; inhibition, % at 20 µM;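 active = inhibition above about 50% at 20 µM, limit read from the data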
#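 System: truncated SCP-1 phosphatase (76-261aa); medium: Tris acetate buffer pH 5.5 with MgCl2 and Tween-20; incubation: 45 min room-temperature reaction, 5 min colour, 30 min stabiliser; compound: single 20 µM dose, 1% DMSO; reagent: Phosphorylated 17-residue peptide substrate; read-out: % inhibition at 20 µM; technique: colorimetric free-phosphate detection, absorbance 630 nm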
# DNMT1 inh – inhibitors of human DNMT1; DNMT1 molecular beacon, Hinp1I cleavage, fluorescence; inhibition (reported as % activation of signal), % at 10 µM; 360,000 compounds, 0.83% hits; AID 588458; in the data active = inhibition above about 50%
# Target sequence (P26358 504-1616 limits assumed): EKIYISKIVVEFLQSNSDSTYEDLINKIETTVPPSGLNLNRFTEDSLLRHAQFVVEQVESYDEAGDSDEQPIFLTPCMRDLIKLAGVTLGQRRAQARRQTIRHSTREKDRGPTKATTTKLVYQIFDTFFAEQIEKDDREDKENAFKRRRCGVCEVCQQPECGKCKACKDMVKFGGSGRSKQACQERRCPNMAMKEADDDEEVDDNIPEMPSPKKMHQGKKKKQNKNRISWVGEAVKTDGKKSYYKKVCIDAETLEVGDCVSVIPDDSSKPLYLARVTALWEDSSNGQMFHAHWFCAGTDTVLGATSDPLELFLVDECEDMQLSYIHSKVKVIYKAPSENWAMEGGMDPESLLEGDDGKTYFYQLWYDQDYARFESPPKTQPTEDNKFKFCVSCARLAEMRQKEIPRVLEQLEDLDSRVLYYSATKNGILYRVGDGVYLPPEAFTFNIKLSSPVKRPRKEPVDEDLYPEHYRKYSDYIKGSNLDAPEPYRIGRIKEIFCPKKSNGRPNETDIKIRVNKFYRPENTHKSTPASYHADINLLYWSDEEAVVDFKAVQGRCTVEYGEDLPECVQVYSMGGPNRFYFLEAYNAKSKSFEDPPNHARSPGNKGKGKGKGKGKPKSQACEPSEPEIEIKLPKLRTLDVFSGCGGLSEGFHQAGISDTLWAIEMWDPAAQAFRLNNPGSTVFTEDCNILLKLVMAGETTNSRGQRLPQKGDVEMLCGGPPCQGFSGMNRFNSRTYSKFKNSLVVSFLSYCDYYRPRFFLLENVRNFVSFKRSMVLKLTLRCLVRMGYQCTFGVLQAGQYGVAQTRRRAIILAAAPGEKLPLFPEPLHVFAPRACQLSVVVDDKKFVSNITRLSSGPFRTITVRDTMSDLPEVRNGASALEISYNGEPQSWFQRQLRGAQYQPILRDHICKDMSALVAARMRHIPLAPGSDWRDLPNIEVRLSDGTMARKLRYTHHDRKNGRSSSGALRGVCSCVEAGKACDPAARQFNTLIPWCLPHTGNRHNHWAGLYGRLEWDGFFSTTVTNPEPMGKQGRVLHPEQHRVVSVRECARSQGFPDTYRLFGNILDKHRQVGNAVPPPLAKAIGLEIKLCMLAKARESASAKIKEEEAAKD
# SUMO1-SIM PPI – modulators of human SUMO1-mediated protein-protein interactions. P63165. SUMO1 binding to a labelled peptide, TR-FRET, 1 h. inhibition, % at 20 µM. 360,000 compounds, 0.33% hits. AID 602429; in the data active = inhibition above about 37%
# Casp6 inh – caspase-6 (human) enzyme inhibition; AID 686996; P55212; purified caspase-6, Z-VEID-R110 cleavage fluorescence; 350,000 compounds, 0.53% hits; inhibition, % at 12.5 µM;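 active = mean inhibition across replicates at least about 35%, with every replicate also reaching that limit, limit read from the data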
# LMPTP inh – LMPTP (human) inhibition. 360,000 compounds, 0.22% hits. recombinant LMPTP-A, OMFP fluorogenic substrate, fluorescence intensity. P24666. inhibition, % at 20 µM. AID 651560;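 active = compounds that cut the enzyme signal by at least half of the control window in the single-dose screen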
#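 Test system: LMPTP-A phosphatase enzyme; input: 0.625 nM LMPTP-A final; reagent: OMFP substrate, 400 µM final; compound dosing: 20 µM single dose, 3% DMSO; incubation: 50 min dark incubation at room temperature; measured by: endpoint fluorescence intensity from OMFP dephosphorylation; measure: % inhibition relative to no-enzyme and uninhibited control wells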
# DNMT1 interf DR – counter-screen for DNMT1 inhibitors: spectral interference, dose response | shares compounds with DNMT1 inh | molecular beacon fluorescence | IC50, µM | 200 tested, under 10 active | AID 602382; call rule not given here
# DNMT1 inh conf – DNMT1 inhibition confirmation, single concentration; shares compounds with DNMT1 inh; DNMT1 molecular beacon HinP1I cleavage, fluorescence; inhibition, % at 10 µM; 2,300 compounds, 8% hits; AID 602385;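 active = average inhibition of at least 30% in the single-concentration confirmation test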
# Beacon interf – shows spectral interference in the DNMT1 beacon assay. activation (fluorescence interference), % at 10 µM. 2,300 compounds, 1% hits. DNMT1 molecular beacon spectral interference counterscreen, fluorescence 485/520. shares compounds with DNMT1 inh;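 active = activation of at least 30% at 10 µM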;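 also: DNMT1 catalytic domain with a HinP1I cleavage step and a FAM/dabcyl DNA beacon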
# A number is an active result; n = inactive; x = not tested or not shown. An excerpt weighted towards active compounds, which were near 1.7% of everything screened.
SMILES,STEP inh,Scp1 inh,DNMT1 inh,SUMO1-SIM PPI,Casp6 inh,LMPTP inh,DNMT1 inh conf,Beacon interf,others
O=C(COC(=O)c1ccccc1O)Nc1ncc(Cl)cc1Cl,n,n,64,n,n,n,n,n,
N#Cc1c(SCC(=O)Nc2nc3ccc(Br)cc3s2)sc2c(O)cc(=O)[nH]c12,n,54,80,n,n,53,n,n,DNMT1 interf DR=n
COc1ccc2[nH]c(C)c(-c3csc(N)n3)c2c1,n,n,82,n,n,n,n,n,
Cc1nc(C)c(C(=O)Nc2nc3c(C)cccc3s2)o1,n,n,79,n,x,n,n,n,
CCNC(=O)N(C)c1c(CC)nc2ccc(C(=O)N3CCN(S(=O)(=O)CC)CC3)cn12,n,x,53,n,n,n,n,n,
O=C(NCC1CCCO1)c1cccc(F)c1 (stereo not given),n,n,n,n,x,n,x,x,
Cn1cc(/C=C(\C#N)C(=O)Nc2cccc([N+](=O)[O-])c2)c2ccccc21,n,n,61,n,n,n,n,n,
O=C(CCc1nc2ccccc2c(=O)[nH]1)Nc1nnc(SCc2ccccc2F)s1,n,n,77,n,n,n,n,n,
O=C(Nc1ccccc1)Nc1nnc(SCc2ccc(Cl)cc2)s1,n,n,n,n,n,n,x,x,
O=C(CSc1nnc2scc(-c3ccccc3)n12)Nc1nsc(-c2ccc(Cl)cc2)n1,n,n,n,n,x,n,x,x,
CCCCNC(=O)c1nc(C2CCN(S(=O)(=O)c3ccccc3)CC2)oc1-c1cccc(C(F)(F)F)c1,n,x,n,n,n,n,x,x,
Cc1ccccc1C1NC(=O)c2ccccc2O1 (stereo not given),n,n,75,n,n,n,n,n,
Cc1ccccc1/C=N/Nc1ccnc2cc(Cl)ccc12,n,n,69.8,n,n,n,n,n,
COC(=O)c1cc(Br)c(=O)n(CCN2CCCC2)c1,n,n,n,n,x,n,x,x,
Cc1ccc(/C=N/NC(=O)c2ccc(NC(=O)c3ccc(Cl)cc3)cc2)o1,n,n,n,n,n,n,x,x,
Cc1cc2nc3c(=O)n(CCc4ccccc4)c(=O)[nH]c3nc2cc1N,n,n,63.4,n,n,n,65.5,90.4,
O=C1OCC/C1=C\c1ccc(O)cc1,n,n,n,n,n,n,x,x,
CCOc1ccc(N=c2cc(-c3ccc(OC)cc3)oc3ccccc23)cc1,n,n,95,n,n,n,n,n,
COc1ccc(C(=O)N/N=C(\C)c2ccc3c(c2)C2C=CCC2C(c2ccccc2)N3)cc1 (stereo not given),n,n,n,n,x,n,x,x,
COc1cc(NC2c3ccccc3C(=O)N2c2cc(C)ccn2)cc(OC)c1OC (stereo not given),n,n,n,n,n,n,x,x,
O=C(O)CSc1cc(C(=O)c2ccccc2O)cn2c(=O)c3c(-c4ccccc4)csc3nc12,n,n,58.9,n,39.5,n,n,n,
Oc1ccc(Br)cc1/C=N/n1c(-c2ccccc2)n[nH]c1=S,n,n,82.2,n,n,n,n,n,
Cn1c2ccccc2c(=O)c2c(=O)n(-c3ccccc3)c(C3CCCCC3)nc21,n,n,n,n,x,n,x,x,
Cc1nc2ccccc2nc1NS(=O)(=O)c1ccc(N)cc1,n,n,n,n,n,n,x,x,
Cc1ccc(NC(=O)COC(=O)Cn2c(C)csc2=O)c([N+](=O)[O-])c1,n,n,51,n,n,n,n,n,
SMILES,STEP inh,Scp1 inh,DNMT1 inh,SUMO1-SIM PPI,Casp6 inh,LMPTP inh,DNMT1 inh conf,Beacon interf,others
CCCC(=O)NC1=C(Cl)C(=O)c2ccccc2C1=O,n,n,n,n,n,n,x,x,
Cc1cccc(-n2cnc(C(=O)N/N=C\c3ccc(Br)cc3)c2)n1,n,n,52,n,x,n,n,n,
CC1(C)CC(NC(=O)c2ccccc2)CC(C)(C)N1,n,n,101,n,n,n,n,n,
O=C(C(=O)N1CCN(C(=O)C2CCCC2)CC1)c1cccc(C(F)(F)F)c1,x,x,x,x,n,x,x,x,
COc1ccc(/C=N/NC(=O)c2cccc([N+](=O)[O-])c2)c2ccccc12,n,n,51.2,n,n,n,n,n,
Cc1csc2ncc(C(=O)NCCc3ccccc3)c(=O)n12,n,n,n,n,n,n,x,x,
CCc1ccc(NC(=O)CNS(=O)(=O)c2c(C)noc2C)cc1,n,n,68,n,x,n,n,n,
O=C(CCc1nc2ccccc2c(=O)[nH]1)Nc1nnc(SCc2ccc(Cl)cc2)s1,n,n,68,n,n,n,n,n,
CCOc1ccc2nc(SCC(=O)NCc3ccco3)sc2c1,n,n,n,n,x,n,x,x,
O=C(c1ccc2c(=O)n3c(nc2c1)CCCCC3)N1CCCCC1,n,n,n,n,n,n,x,x,
CCCC#Cc1cnc2c(c1)C(=O)N([C@@H](C)CO)C[C@H](C)[C@H](CN(C)C(=O)Nc1cccc(F)c1)O2,x,x,x,x,n,x,x,x,
CC(=O)c1cc2c(cc1NC(=O)CSc1nnc(C3CC3)n1C)OCO2,n,x,n,n,n,n,x,x,
O=C(NCc1ccco1)c1ccc([N+](=O)[O-])o1,n,59,67,n,x,n,n,n,
O=C(O)c1cccc(-c2noc(-c3cccc(Cl)c3)n2)c1,n,n,83,n,n,n,n,n,
COc1cccc(/C=N/Nc2c(Cl)cncc2Cl)c1O,n,n,n,n,n,n,x,x,
CC1(C(=O)NS(=O)(=O)Cc2ccccc2)CCN1C(=O)c1ccc(C2CCCCC2)cc1 (stereo not given),n,x,n,n,n,n,x,x,
O=C(CC[C@H]1O[C@@H](n2ccc(=O)[nH]c2=O)[C@H](O)[C@@H]1O)N1CCN(Cc2cccc3ccccc23)CC1,n,x,85,n,n,n,n,n,
O=c1oc2c3c4c(cc2s1)CCCN4CCC3,n,n,85,n,x,67,n,n,
CN1C(=O)c2cc(NC(=O)NC3CCCC3)ccc2OC[C@H]2O[C@@H](CC(=O)NCC3CC3)CC[C@H]21,x,x,x,x,n,x,x,x,
COCCNc1nc(NCc2ccccc2OC)c2sccc2n1,n,x,n,n,n,n,x,x,
COc1ccc(-n2c(SCC(=O)N3CCc4ccccc43)nnc2-c2c[nH]c3ccccc23)cc1,n,n,67,n,n,n,n,n,
O=C(Nc1ccc(N2CCCC2)cc1)c1cccc(-c2cc3ccccc3oc2=O)c1,n,n,76,n,n,n,n,n,
